Test results reported in ChEMBL document CHEMBL1157853, “Synthesis, pharmacological activity and comparative QSAR modeling of 1,5-N,N'-substituted-2-(substituted naphthalenesulphonyl) glutamamides as possible anticancer agents” (2010).

How the values were obtained:
[1] = Antitumor activity against ip dosed mouse EAC implanted in Swiss albino mouse assessed as inhibition of ascitic fluid administered daily for 7 days measured on 9th day relative to control; assay type: functional, Ehrlich
Procedure, shortened: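 Female Swiss albino mice (18-20 g, 6 per group) implanted ip with 2×10^6 EAC cells/0.2 mL. Compound in phosphate buffer pH 7.2 (PBS + 2% Tween 80 when needed) given ip daily from day 2, seven doses; controls received vehicle. Day 9, after a 6 h fast, mice weighed before and after ascitic fluid removal; the difference is tumor weight. %TWI derived from mean test vs control weight.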

[2] = Antitumor activity against ip dosed mouse EAC implanted in Swiss albino mouse assessed as inhibition of ascitic cell administered daily for 7 days measured on 9th day relative to control; assay type: functional, Ehrlich
Procedure, shortened: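 Female Swiss albino mice (18-20 g, 6 per group, test vs vehicle control) given 2×10^6 EAC cells/0.2 mL ip. From day 2, compound in phosphate buffer pH 7.2 (2% Tween 80 in PBS if needed) given ip every 24 h for seven doses. Day 9, after a 6 h fast, ascitic fluid withdrawn and live cells counted by trypan blue and haemocytometer. %TCI derived from mean cells/ml in test vs control.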

SMILES	inhibition (INH) [1] [%]	inhibition (INH) [2] [%]
CCNC(=O)CCC(NS(=O)(=O)c1ccc(Br)c2ccccc12)C(=O)NCC (configuration not stated)	24.34	16.22
NC(=O)CCC(NS(=O)(=O)c1ccc(Br)c2ccccc12)C(N)=O (configuration not stated)	36.46	58.25
CCCNC(=O)CCC(NS(=O)(=O)c1ccc(Br)c2ccccc12)C(=O)NCCC (configuration not stated)	2.96	14.86
CCCCCNC(=O)CCC(NS(=O)(=O)c1ccc(Br)c2ccccc12)C(=O)NCCCCC (configuration not stated)	22.81	10.42
CCCNC(=O)CCC(NS(=O)(=O)c1cccc2ccccc12)C(=O)NCCC (configuration not stated)	16.15	14.21
CC(C)NC(=O)CCC(NS(=O)(=O)c1cccc2ccccc12)C(=O)NC(C)C (configuration not stated)	17.74	43.96
CCCCNC(=O)CCC(NS(=O)(=O)c1cccc2ccccc12)C(=O)NCCCC (configuration not stated)	14.34	16.17
CC(C)CNC(=O)CCC(NS(=O)(=O)c1cccc2ccccc12)C(=O)NCC(C)C (configuration not stated)	11.93	61.96
CNC(=O)CCC(NS(=O)(=O)c1ccc(Br)c2ccccc12)C(=O)NC (configuration not stated)	20.58	10.62
CCNC(=O)CCC(NS(=O)(=O)c1ccc(Cl)c2ccccc12)C(=O)NCC (configuration not stated)	24.1	48.67
CCCNC(=O)CCC(NS(=O)(=O)c1ccc(Cl)c2ccccc12)C(=O)NCCC (configuration not stated)	18.73	39.33
CC(C)NC(=O)CCC(NS(=O)(=O)c1ccc(Cl)c2ccccc12)C(=O)NC(C)C (configuration not stated)	24.68	75.17
CCCCNC(=O)CCC(NS(=O)(=O)c1ccc(Cl)c2ccccc12)C(=O)NCCCC (configuration not stated)	20.71	33.1
CCCCCNC(=O)CCC(NS(=O)(=O)c1cccc2ccccc12)C(=O)NCCCCC (configuration not stated)	56.62	17.64
O=C(CCC(NS(=O)(=O)c1cccc2ccccc12)C(=O)NC1CCCCC1)NC1CCCCC1 (configuration not stated)	43.58	53.76
O=C(CCC(NS(=O)(=O)c1cccc2ccccc12)C(=O)NCc1ccccc1)NCc1ccccc1 (configuration not stated)	17.04	34.46

SMILES	inhibition (INH) [1] [%]	inhibition (INH) [2] [%]
NC(=O)CCC(NS(=O)(=O)c1cccc2ccccc12)C(N)=O (configuration not stated)	32.19	38.34
CNC(=O)CCC(NS(=O)(=O)c1cccc2ccccc12)C(=O)NC (configuration not stated)	27.42	69.32
CCNC(=O)CCC(NS(=O)(=O)c1cccc2ccccc12)C(=O)NCC (configuration not stated)	24.61	27.92
CCCCCCNC(=O)CCC(NS(=O)(=O)c1c(OC)ccc2ccccc12)C(=O)NCCCCCC (configuration not stated)	5.19	14.79
CC(C)CNC(=O)CCC(NS(=O)(=O)c1ccc(Cl)c2ccccc12)C(=O)NCC(C)C (configuration not stated)	15.2	41.28
CCCCCCNC(=O)CCC(NS(=O)(=O)c1ccc(Cl)c2ccccc12)C(=O)NCCCCCC (configuration not stated)	15.95	50.51
O=C(CCC(NS(=O)(=O)c1ccc(Cl)c2ccccc12)C(=O)NCc1ccccc1)NCc1ccccc1 (configuration not stated)	22.69	22.94
CNC(=O)CCC(NS(=O)(=O)c1ccc(Cl)c2ccccc12)C(=O)NC (configuration not stated)	20.57	46.52
NC(=O)CCC(NS(=O)(=O)c1ccc(Cl)c2ccccc12)C(N)=O (configuration not stated)	55.21	48.52
COc1ccc2ccccc2c1S(=O)(=O)NC(CCC(=O)NC1CCCCC1)C(=O)NC1CCCCC1 (configuration not stated)	13.52	4.34
O=C(CCC(NS(=O)(=O)c1ccc(Br)c2ccccc12)C(=O)NCc1ccccc1)NCc1ccccc1 (configuration not stated)	8.99	23.5
COc1ccc2ccccc2c1S(=O)(=O)NC(CCC(=O)NCc1ccccc1)C(=O)NCc1ccccc1 (configuration not stated)	7.57	18.78
[N-]=[N+]=CC(=O)CC[C@H](N)C(=O)O [6-DIAZO-5-OXO-L-NORLEUCINE]	100	100
[N-]=[N+]=CC(=O)OC[C@H](N)C(=O)O [AZASERINE]	100	100
CO[C@@]12[C@H](COC(N)=O)C3=C(C(=O)C(C)=C(N)C3=O)N1C[C@@H]1N[C@@H]12 [MITOMYCIN]	100	100
